Experimental data pooled from the literature.
Each line is one published result; the experiments were not run side by side.

With `NCc1ccc(-c2nn(Cc3ccccc3)c3ccccc23)o1` the IC50 was over 46 µM (CC-LP-1; cell growth or viability, ATP luminescence).
The IC50 of `Cc1cc2c(C(N)=O)cccc2n1-c1nc2c(c(NCc3ccccc3)n1)CCCN2` is reported as 1.3 µM (KMS-11; cell growth or viability; 72 h).
`Cc1cnc(CNC(=O)c2c(=O)c3ccc(N4CCCN(C)CC4)nc3n3c2sc2ccccc23)cn1` has an IC50 of 0.37 µM (SNU-449; cell growth or viability, imaging; 72 h).
The IC50 of `Cc1cc(NS(=O)(=O)c2ccc(NC(=O)/C(C#N)=C/c3ccncc3)cc2)no1` is reported as over 200 µM (HSF; cell growth or viability, MTT; 48 h).
`CCC(=CCc1c(O)cc2c(c1O)C(=O)C[C@H](c1ccccc1O)O2)CC` gave an IC50 of 37.4 µM (HeLa; cell growth or viability, MTT; 48 h).
For `OCc1ccc(-c2nn(Cc3cccnc3)c3ccccc23)o1`, the IC50 was about 46 µM (CC-LP-1; cell growth or viability, ATP luminescence).
With `O=C(CSc1nc2ccccc2s1)N/N=C/c1ccc(OCC(=O)Nc2ccc(Br)cc2)cc1` the IC50 was over 100 µM (HEL 299; cell growth or viability, MTS; 72 h).
`O=C(NO)c1ccc(Cn2cnc3c(Nc4ccc(F)c(Cl)c4)ncnc32)cc1` gave an IC50 of 3.54 µM (HEL; cell growth or viability, MTT; 72 h).
`COc1cccc2c1C(=O)c1c(O)c3c(c(O)c1C2=O)C[C@@](O)(C(=O)CO)C[C@@H]3O[C@H]1C[C@H](N)[C@H](O)[C@H](C)O1` gave an IC50 of 22.5 µM (H69AR; cell growth or viability, MTT; 75 h).
The IC50 of `Cc1cc(NS(=O)(=O)c2ccc(NC(=O)/C(C#N)=C/c3ccc(N4CCCC4)cc3)cc2)no1` is reported as over 200 µM (HSF; cell growth or viability, MTT; 48 h).
The IC50 of `CNC(=O)c1cc(Oc2ccc(NC(=O)Nc3ccc(Cl)c(C(F)(F)F)c3)cc2)ccn1` is reported as 6.37 µM (SNU-449; cell growth or viability, imaging; 72 h).
With `COc1ccccc1Cn1nc(-c2ccc(CO)o2)c2ccccc21` the IC50 was about 46 µM (CC-LP-1; cell growth or viability, ATP luminescence).
For `C(=N\Nc1cc(N/N=C/c2cccc3cccnc23)nc(-c2ccccc2)n1)/c1cccc2cccnc12`, the IC50 was 16.9 µM (BGC-823; cell growth or viability, MTT; 48 h).
With `COc1ccc(Nc2ncnc3c2ncn3Cc2ccc(C(=O)NO)cc2)cc1` the IC50 was 0.8 µM (HEL; cell growth or viability, MTT; 72 h).
The IC50 of `COc1cnccc1Cn1nc(-c2ccc(CO)o2)c2ccccc21` is reported as over 46 µM (CC-LP-1; cell growth or viability, ATP luminescence).
`Nc1ccccc1NC(=O)c1ccc(Cn2cnc3c(Nc4ccc(Cl)cc4)ncnc32)cc1` has an IC50 of 0.73 µM (NB-4; cell growth or viability, MTT; 72 h).
For `O=C(CSc1nc2ccccc2s1)N/N=C/c1ccc(OCC(=O)Nc2cccc(Br)c2)cc1`, the IC50 was over 100 µM (HEL 299; cell growth or viability, MTS; 72 h).
`COc1ncccc1Cn1nc(-c2ccc(CO)o2)c2ccccc21` has an IC50 of over 46 µM (CC-LP-1; cell growth or viability, ATP luminescence).
For `C(=N\Nc1cc(N/N=C/c2ccc3ccccc3n2)nc(-c2ccccc2)n1)/c1ccc2ccccc2n1`, the IC50 was 9.12 µM (BGC-823; cell growth or viability, MTT; 48 h).
With `COc1ccc(Nc2ncnc3c2ncn3Cc2ccc(C(=O)Nc3ccccc3N)cc2)cc1` the IC50 was 2.44 µM (NB-4; cell growth or viability, MTT; 72 h).
The IC50 of `CN1CCC(NC2CCc3[nH]c4c(C(N)=O)ccc(-c5ccccc5Cl)c4c3C2)CC1` (centres unmarked) is reported as 0.018 µM (BGC-823; cell growth or viability; 96 h).
`Cc1nc(Nc2ncc(C(=O)Nc3c(C)cccc3Cl)s2)cc(N2CC[C@H](O)C2)n1` gave an IC50 of over 10 µM (P3HR-1; cell growth or viability, ATP luminescence; 72 h).
The IC50 of `O=C(NO)c1ccc(Cn2cnc3c(Nc4ccc(Br)cc4F)ncnc32)cc1` is reported as 1.41 µM (NB-4; cell growth or viability, MTT; 72 h).
For `C#Cc1cccc(Nc2ncnc3cc(OCCOC)c(OCCOC)cc23)c1`, the IC50 was over 20 µM (BGC-823; cell growth or viability, MTT; 48 h).
`OCc1ccc(-c2nn(Cc3ccccn3)c3cccnc23)o1` gave an IC50 of over 46 µM (CC-LP-1; cell growth or viability, ATP luminescence).
The IC50 of `Cc1ccc(S(=O)(=O)NC(=O)c2cc3ccccc3n2Cc2ccc(C3CC3)c3ccccc23)cc1` is reported as 2.61 µM (mouse BMDM; IL-1β release, inhibitor, ELISA; LPS-stimulated).
`O=C(CSc1nc2ccccc2s1)N/N=C/c1ccc(OCC(=O)Nc2ccc([N+](=O)[O-])cc2)cc1` has an IC50 of over 100 µM (HEL 299; cell growth or viability, MTS; 72 h).
The IC50 of `O=C(NO)c1ccc(Cn2cnc3c(Nc4cccc([N+](=O)[O-])c4)ncnc32)cc1` is reported as 2.07 µM (HEL; cell growth or viability, MTT; 72 h).
With `O=c1[nH]cc(F)c(=O)[nH]1` the IC50 was 15.2 µM (BGC-823; cell growth or viability, MTT; 48 h).
`CS(=O)(=O)NCCCCN=C=S` has an IC50 of 42.9 µM (HDFa; cell growth or viability, MTT; 24 h).
The IC50 of `Cc1cc(NS(=O)(=O)c2ccc(NC(=O)/C(C#N)=C/c3cccnc3)cc2)no1` is reported as over 200 µM (HSF; cell growth or viability, MTT; 48 h).
`Nc1ccccc1NC(=O)c1ccc(Cn2cnc3c(Nc4ccc(Br)cc4F)ncnc32)cc1` has an IC50 of 0.39 µM (NB-4; cell growth or viability, MTT; 72 h).
`COC(=O)c1cc(C(C)=NNc2nc(-c3ccc4c(c3)OCCCO4)cs2)ccc1O` gave an IC50 of 231 µM (HSF; cell growth or viability, MTT; 96 h).
The IC50 of `NCc1ccc(-c2nn(Cc3ccccn3)c3cccnc23)o1` is reported as over 46 µM (CC-LP-1; cell growth or viability, ATP luminescence).
`O=C(NO)c1ccc(Cn2cnc3c(Nc4ccc(Cl)cc4)ncnc32)cc1` gave an IC50 of 0.77 µM (HEL; cell growth or viability, MTT; 72 h).
